Reference: ChEMBL document CHEMBL4251737, “Imidazo[2,1-b]benzothiazol Derivatives as Potential Allosteric Inhibitors of the Glucocorticoid Receptor” (ACS Med Chem Lett, 2018)
Several values for one entry are separate records, joined by “and”; a condition that tells them apart may be missing. Equal entries are not always repeated. Activity calls are given as the source filed them. The rule behind the calls is not given here.

What was measured:
[1] = molecular target: T1, Glucocorticoid receptor (Homo sapiens) (UniProt P04150); experiment: Transrepression of GCR (unknown origin) expressed in human fibrosarcoma cells assessed as inhibition of DEX-induced GCR activation at 0.1 uM after 6 hrs by luciferase reporter gene assay relative to DEX; values are per cent of control
T1 sequence (whole entry): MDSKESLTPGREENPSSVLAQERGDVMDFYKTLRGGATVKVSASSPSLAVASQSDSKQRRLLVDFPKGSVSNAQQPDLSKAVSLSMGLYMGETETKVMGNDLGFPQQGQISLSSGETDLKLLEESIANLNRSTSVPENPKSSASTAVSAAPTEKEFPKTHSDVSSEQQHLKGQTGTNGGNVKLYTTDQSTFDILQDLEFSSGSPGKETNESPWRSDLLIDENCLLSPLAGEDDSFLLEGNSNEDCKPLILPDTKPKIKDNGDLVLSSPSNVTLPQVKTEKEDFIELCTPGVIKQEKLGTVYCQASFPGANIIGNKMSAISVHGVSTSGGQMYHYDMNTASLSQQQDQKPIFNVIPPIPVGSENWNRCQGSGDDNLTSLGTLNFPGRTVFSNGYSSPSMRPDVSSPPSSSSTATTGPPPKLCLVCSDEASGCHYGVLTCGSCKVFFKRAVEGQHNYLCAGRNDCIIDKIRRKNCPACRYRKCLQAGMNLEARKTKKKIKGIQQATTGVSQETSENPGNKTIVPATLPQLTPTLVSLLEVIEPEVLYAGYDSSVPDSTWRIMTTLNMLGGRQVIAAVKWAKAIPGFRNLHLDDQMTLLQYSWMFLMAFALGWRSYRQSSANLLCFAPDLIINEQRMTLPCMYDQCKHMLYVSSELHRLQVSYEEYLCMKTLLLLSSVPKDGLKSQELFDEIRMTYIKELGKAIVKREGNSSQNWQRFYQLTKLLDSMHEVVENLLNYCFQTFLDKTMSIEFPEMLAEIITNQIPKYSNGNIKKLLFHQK

[2] = molecular target: T1, Glucocorticoid receptor (Homo sapiens); experiment: Transactivation of GCR (unknown origin) expressed in human fibrosarcoma cells at 0.1 uM after 6 hrs by luciferase reporter gene assay; format: cell-based
How it was run: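 GCR luciferase reporter run with single compound at 0.1 µM to probe agonism; reference agonist DEX at 1 µM.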

[3] = Solubility of the compound in water; format: physicochemical; conditions: buffer
[4] = molecular target: T1, Glucocorticoid receptor (Homo sapiens); experiment: Transrepression of GCR in human HeLa cells assessed as suppression of DEX-induced GILZ mRNA expression at 0.4 to 2 uM after 24 hrs by Taqman-based real-time PCR analysis; format: cell-based
How it was run: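 HeLa cells treated 24 h with DEX alone (0.1 µM) or DEX plus compound; GILZ transcription measured. RU486 plus DEX served as competitive-antagonist control.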

[5] = molecular target: T1, Glucocorticoid receptor (Homo sapiens); experiment: Transrepression of GCR in human HeLa cells assessed as down regulation of GILZ mRNA expression at 0.4 uM after 24 hrs by Taqman-based real-time PCR analysis; format: cell-based
How it was run: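 GILZ expression measured in HeLa cells after 24 h treatment at 0.4 and 2 µM, relative to untreated cells.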

[6] = system: HeLa; experiment: Cytotoxicity against human HeLa cells after 72 hrs by MTT assay; format: cell-based
How it was run: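 HeLa cells exposed 72 h in complete medium to 0.4, 2, 10, 50 and 250 µM; viability read by MTT. Means ± SE of 3 independent experiments run in triplicate.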

[7] = molecular target: T1, Glucocorticoid receptor (Homo sapiens); experiment: Transrepression of GCR (unknown origin) expressed in human fibrosarcoma cells assessed as suppression of TNF-induced NFkappaB activity at 1 uM pretreated for 2 hrs followed by TNF addition after 4 hrs by luciferase reporter gene assay relative to control; format: cell-based
How it was run: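 Cells pretreated 2 h with compound alone, then TNF added and combination treatment continued 4 h; NF-kB luciferase reporter activity measured.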

[8] = system: HeLa; experiment: Down regulation of GCRalpha expression in human HeLa cells at 0.4 uM after 24 hrs by Taqman-based real-time PCR analysis relative to control; format: functional
How it was run: (§1)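 GCR transcripts quantified in HeLa cells after 24 h treatment at 0.4 and 2 µM. Means ± SD of 3 independent experiments; compared by one-way ANOVA.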

[9] = system: HeLa; experiment: Down regulation of GCRalpha expression in human HeLa cells at 2 uM after 24 hrs by Taqman-based real-time PCR analysis relative to control; format: functional, cell-based
How it was run: as §1

SMILES	residual activity [1]	Activity [2]	Activity [5]	EC50 [6]	further results
Brc1ccc(-c2cn3c(n2)sc2ccccc23)cc1	20%	inactive	–	–	–
OCc1ccc(-c2cn3c(n2)sc2ccccc23)cc1	34%	inactive	–	–	–
Cl.NCc1ccc(-c2cn3c(n2)sc2ccccc23)cc1	–	–	–	–	solubility [3]: Soluble
CCn1c2ccccc2n2cc(-c3ccc(C#N)cc3)nc12	25%	inactive	–	–	–
NCc1ccc(-c2cn3c(n2)sc2ccccc23)cc1 [listing 1 of 2 here]	–	inactive	Active	–	Activity [4]: inactive
N#Cc1ccc(-c2cn3c4c(sc3n2)CCCC4)cc1	18%	inactive	Active	1.7 µM	Activity [4]: inactive; Activity [7]: 76%
NCc1ccc(-c2cn3c(n2)sc2ccccc23)cc1 [listing 2 of 2 here]	–	–	–	3.6 µM	–
N#Cc1ccc(-c2cn3c4c(sc3n2)C(=O)CCC4)cc1	–	–	Active	16 µM	Activity [8]: Active; Activity [9]: inactive
O=C(O)c1ccc(-c2cn3c4c(sc3n2)CCCC4)cc1	–	–	Active	170 µM	Activity [8]: 50%; Activity [9]: inactive
Cl.NCc1ccc(-c2cn3c4c(sc3n2)CCCC4)cc1	23% and 35%	inactive	–	–	solubility [3]: Soluble
COC(=O)c1ccc(-c2cn3c4c(sc3n2)CCCC4)cc1	–	–	Active	7.7 µM	Activity [8]: Active; Activity [9]: inactive
Nc1ccc(-c2cn3c(n2)sc2ccccc23)cc1	23%	inactive	–	–	–
Cc1ccc(-c2cn3c(n2)sc2ccccc23)cc1	30%	inactive	–	–	–
